The record followed here is ChEMBL document CHEMBL4219220, “Novel compounds that target lipoprotein lipase and mediate growth arrest in acute lymphoblastic leukemia” (Bioorg Med Chem Lett, 2018).

For orientation: inhibition means the relative decrease from the control value, in per cent. By IC50 is commonly meant the midpoint of a concentration-inhibition curve.

Data set [1] concerns REH. Briefly: Antiproliferative activity in human REH cells assessed as inhibition of cell proliferation at 50 uM incubated for 72 hrs by CCK8 assay. The format is functional. The essentials: (§1)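 REH (Ph-negative, peripheral blood derived) and SupB15 (Ph-positive, bone marrow derived) B-ALL cells seeded at 50,000 cells/well in 96-well plates. Single test concentration of 50 μM (final) for 72 h, with untreated cells as controls. Proliferation read by CCK-8 (reagent 2 h at 37° C, absorbance 450 nm). Mean ± SEM, N = 3.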

For data set [2], the system named is SUP-B15. Briefly: Antiproliferative activity in human SUP-B15 cells assessed as inhibition of cell proliferation at 50 uM incubated for 72 hrs by CCK8 assay. The format is functional, cell-based. The essentials: as §1
A general note: Tetrazolium dyes change colour on reduction, which living cells bring about.

Data set [3] concerns REH. The experiment in a line: Antiproliferative activity in human REH cells assessed as inhibition of cell proliferation incubated for 72 hrs by CCK8 assay. The class given is functional, cell-based. In short, it runs like this: (§2)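 Dose-response in REH and SupB15 cells. Proliferation read by CCK-8 after 72 h of compound exposure (reagent 2 h at 37° C, absorbance 450 nm). IC50 taken from the dose-response curve.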

Data set [4] deals with SUP-B15. The experiment in a line: Antiproliferative activity in human SUP-B15 cells assessed as inhibition of cell proliferation incubated for 72 hrs by CCK8 assay. The class given is functional, cell-based. To be noted: SUP-B15, 72 h. The essentials: as §2
The test system of data set [5] is REH. Briefly: Induction of cell death in human REH cells co-cultured with bone marrow stromal cells assessed as reduction in live cell population of suspended floater cells at 20 to 40 uM. The format is functional, cell-based. In short, it runs like this: (§3)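 REH leukemic cells in co-culture with bone marrow stromal cells. Two fractions were scored: suspended floaters (FL), and phase dim (PD) cells lying beneath the stromal layer. Read-outs were live cell population and cell death.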

In data set [6] the test system is REH. Briefly: Induction of cell death in human REH cells co-cultured with bone marrow stromal cells assessed as reduction in live cell population of phase dim cells buried underneath bone marrow stromal layer at 20 to 40 uM. The class given is functional, cell-based. In short, it runs like this:
as §3

For data set [7], the system named is REH. Briefly: Induction of cell death in human REH cells co-cultured with bone marrow stromal cells assessed as increase in cell death of suspended floater cells at 20 to 40 uM. The class given is functional, cell-based. The essentials:
as §3

Data set [8] deals with REH. The experiment in a line: Induction of cell death in human REH cells co-cultured with bone marrow stromal cells assessed as increase in cell death of phase dim cells buried underneath bone marrow stromal layer at 20 to 40 uM. The class given is functional, cell-based. In short, it runs like this: as §3
For the next data set, the target named is Albumin (Homo sapiens, UniProt P02768). The experiment in a line: Binding affinity to serum albumin (unknown origin) at 1 to 100 uM. The class given is ADME. To be noted: read-out: PB.

The structures appear in SMILES notation. Calls of active or inactive are those of the source. No cut-off for these calls is given here.

Sequence of Albumin (P02768 whole entry): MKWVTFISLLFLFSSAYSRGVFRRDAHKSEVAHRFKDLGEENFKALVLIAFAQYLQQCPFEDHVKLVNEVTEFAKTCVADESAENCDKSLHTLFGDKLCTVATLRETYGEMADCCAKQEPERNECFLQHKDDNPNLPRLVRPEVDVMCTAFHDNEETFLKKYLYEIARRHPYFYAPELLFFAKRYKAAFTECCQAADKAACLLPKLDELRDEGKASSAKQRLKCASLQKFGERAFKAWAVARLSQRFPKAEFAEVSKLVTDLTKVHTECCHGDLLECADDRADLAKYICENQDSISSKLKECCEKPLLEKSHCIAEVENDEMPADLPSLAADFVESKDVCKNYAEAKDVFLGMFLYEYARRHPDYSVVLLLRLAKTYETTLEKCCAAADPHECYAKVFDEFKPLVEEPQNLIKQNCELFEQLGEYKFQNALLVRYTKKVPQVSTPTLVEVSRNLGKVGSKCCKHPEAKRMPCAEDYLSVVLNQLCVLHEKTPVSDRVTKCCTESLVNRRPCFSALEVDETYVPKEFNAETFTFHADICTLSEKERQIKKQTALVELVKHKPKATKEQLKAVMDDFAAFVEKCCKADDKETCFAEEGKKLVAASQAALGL

Turning to `CSc1ncc(CNC(=O)C2C(c3ccc(F)cc3)C2(C)C)n1C` (configuration not stated), the inhibition result in the data set with REH [1] is “Active”. Further, the inhibition result in the data set with SUP-B15 [2] was “inactive”.

Turning to `CC1(C)C(C(=O)NCCCN2CCOCC2)C1c1ccc(F)cc1` (configuration not stated), in the data set on REH [1], the inhibition entry was “Active”. Further, in the data set with SUP-B15 [2], the inhibition entry was “inactive”.

With `Cc1cccc(=O)n1CCCNC(=O)C1C(c2ccc(F)cc2)C1(C)C` (configuration not stated), the inhibition entry with REH [1] was “Active”. Also, the inhibition result with SUP-B15 [2] is “inactive”.

With `Cc1cnc(CNC(=O)C2C(c3ccc(F)cc3)C2(C)C)cn1` (configuration not stated), in the data set on REH [1], the inhibition result was “Active”. Besides, in the data set on SUP-B15 [2], the inhibition entry was “inactive”.

With `CC1(C)C(C(=O)N2CC(c3cccnc3)C2)C1c1ccc(F)cc1` (configuration not stated), the inhibition entry with REH [1] is “Active”. For the same compound, in the data set with SUP-B15 [2], the inhibition result was “inactive”.

Consider `CN1CC2(CCC1=O)CCN(C(=O)C1C(c3ccc(F)cc3)C1(C)C)CC2` (configuration not stated), for which the inhibition result in the data set on REH [1] was “Active”. Also, the inhibition result in the data set with SUP-B15 [2] was “inactive”.

With `CC1(C)C(C(=O)NCCNc2cccnc2)C1c1ccc(F)cc1` (configuration not stated), in the data set on REH [1], the inhibition entry is “Active”. Moreover, the inhibition entry in the data set with SUP-B15 [2] is “inactive”.

For the compound `Cc1cc(CNC(=O)C2C(c3ccc(F)cc3)C2(C)C)ccn1` (configuration not stated), the inhibition entry in the data set on REH [1] was “Active”. Besides, in the data set on SUP-B15 [2], the inhibition result is “inactive”.

Take `CC1(C)C(C(=O)NCC2CCC(C(=O)O)CC2)C1c1ccc(F)cc1` (configuration not stated): the inhibition result with REH [1] is “Active”. In the data set with SUP-B15 [2], the inhibition result is “inactive”.

In the case of `Cc1cccnc1CN1CCN(C(=O)C2C(c3ccc(F)cc3)C2(C)C)CC1` (configuration not stated), in the data set with REH [1], the inhibition entry is “Active”. Besides, the inhibition entry in the data set with SUP-B15 [2] was “inactive”.

In the case of `Cc1nccn1-c1ccccc1CNC(=O)C1C(c2ccc(F)cc2)C1(C)C` (configuration not stated), the inhibition entry in the data set with REH [1] was “Active”. For the same compound, in the data set with SUP-B15 [2], the inhibition entry is “inactive”.

`Cc1nc[nH]c1CCCCNC(=O)C1C(c2ccc(F)cc2)C1(C)C` (configuration not stated): in the data set on REH [1], the inhibition entry is “Active”. The inhibition result in the data set with SUP-B15 [2] is “inactive”.

Turning to `CC1(C)C(C(=O)NCc2noc(-c3ccco3)n2)C1c1ccc(F)cc1` (configuration not stated), the inhibition result in the data set on REH [1] is “Active”. Besides, the inhibition result in the data set with SUP-B15 [2] was “inactive”.

With `CCc1c(C)nn(CCNC(=O)C2C(c3ccc(F)cc3)C2(C)C)c1C` (configuration not stated), the inhibition at 50 µM in the data set on REH [1] was above 50%. Further, in the data set on SUP-B15 [2], the inhibition entry was “Active”. Besides, the IC50 was 16.5 µM in the data set on REH [3] and 44.7 µM with SUP-B15 [4]. Moreover, the result with REH [5], in the data set with REH [6], in the data set on REH [7] and with REH [8] was Active. For the same compound, the fraction unbound at up to 100 µM at Albumin was above 0.95.

For the compound `CC1(C)C(C(=O)N2CCN(c3cnccn3)CC2)C1c1ccc(F)cc1` (configuration not stated), the inhibition entry with REH [1] was “Active”. For the same compound, the inhibition result in the data set with SUP-B15 [2] is “inactive”.

On to `CC1(C)C(C(=O)N2CCC3(CCCO3)CC2)C1c1ccc(F)cc1` (configuration not stated), for which, in the data set on REH [1], the inhibition entry was “Active”. Further, in the data set with SUP-B15 [2], the inhibition result was “inactive”.

Turning to `COCc1cc(CNC(=O)C2C(c3ccc(F)cc3)C2(C)C)n[nH]1` (configuration not stated), the inhibition result in the data set on REH [1] is “Active”. In the data set with SUP-B15 [2], the inhibition entry is “inactive”.

As for `CSCc1nc(CNC(=O)C2C(c3ccc(F)cc3)C2(C)C)no1` (configuration not stated), in the data set on REH [1], the inhibition result was “Active”. The inhibition entry with SUP-B15 [2] was “inactive”.

In the case of `CC1C=NN=C1C(C)NC(=O)C1C(c2ccc(F)cc2)C1(C)C` (configuration not stated), the inhibition entry in the data set with REH [1] was “Active”. In the data set with SUP-B15 [2], the inhibition entry was “inactive”.

`CC1(C)C(C(=O)NCCCc2cnc(N)s2)C1c1ccc(F)cc1` (configuration not stated): the inhibition result with REH [1] was “Active”. The inhibition result in the data set with SUP-B15 [2] was “inactive”.
